Source: PubChem BioAssay (The Scripps Research Institute Molecular Screening Center)
This is a sample that favours compounds with a hit; in the whole collection about 2.4% have one here.
S1P4 agonist = agonists of human S1P4 receptor; hit rate 0.35% among 220,000; S1P4-expressing cell line, agonist reporter assay; AID 1509; activation, % at 4.98 µM; O95977; in the data active = activation above about 11%;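 also: 0% = DMSO vehicle and 100% = reference agonist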
NPY1 pot ag = potentiators or agonists of human neuropeptide Y receptor Y1. P25929. NPY-Y1 expressing cells, potentiator/agonist activation. activation, % at 3.6 µM. hit rate 0.37% among 220,000. AID 1304; in the data active = activation above about 33%, passing the limit was not always enough;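 also: cells stimulated with NPY at EC10 then isoproterenol at EC100; 0% = low agonist plus stimulus and 100% = saturating agonist plus stimulus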
Target sequence (P25929 whole entry, looked up): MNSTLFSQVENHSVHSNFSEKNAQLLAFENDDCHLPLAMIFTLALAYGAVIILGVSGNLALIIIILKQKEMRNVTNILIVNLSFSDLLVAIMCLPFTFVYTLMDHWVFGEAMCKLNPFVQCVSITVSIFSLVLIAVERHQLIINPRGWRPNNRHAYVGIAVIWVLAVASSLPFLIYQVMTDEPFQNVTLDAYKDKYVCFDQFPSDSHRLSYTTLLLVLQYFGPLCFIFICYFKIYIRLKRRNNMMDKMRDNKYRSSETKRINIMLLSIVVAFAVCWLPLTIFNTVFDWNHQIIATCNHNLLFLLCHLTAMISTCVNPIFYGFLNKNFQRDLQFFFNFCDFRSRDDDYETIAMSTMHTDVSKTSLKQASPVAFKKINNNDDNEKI
S1P4 antag = blocks the human S1P4 receptor | inhibition, % at 4.98 µM | hit rate 0.26% among 220,000 | O95977 | S1P4-expressing cells, antagonist mode, reporter read-out; in the data active = inhibition above about 29%;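 also: 0% = wells stimulated with agonist and 100% = vehicle wells without agonist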
NPY2 pot ag = human NPY-Y2 potentiation or agonism, primary screen. P49146. cells expressing NPY-Y2, potentiator/agonist read-out. activation, % at 3.6 µM. hit rate 0.45% among 220,000; in the data active = activation above about 27%;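 also: cells stimulated with NPY near EC25 plus isoproterenol at EC100; 0% = vehicle plus submaximal agonist and 100% = vehicle plus saturating agonist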
NPY Y1 blocker = blocks the human neuropeptide Y Y1 receptor; hit rate 1% among 200,000; HEK293-CNG Y1 cells, membrane potential fluorescence; NPY at EC95, then isoproterenol; inhibition, % at 3.6 µM; P25929; AID 1040;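 active = inhibition above the campaign mean inhibition of all tested compounds plus 3 SD, cut at about 20% in these data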;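 also: 0% = DMSO wells given NPY plus isoproterenol and 100% = isoproterenol alone without NPY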
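Benchmarks – high control isoproterenol alone, low control NPY with isoproterenol · Material – HEK293 Y1/CNG channel cell line · Times – dye 3 h, compound 60 min room temperature, stimulation 45 min · Probe or stimulus – NPY (25 nM), isoproterenol (1 µM), Ro 20-1724 (25 µM) · Evaluation – % inhibition of NPY effect · Signal – fluorescence, membrane potential probe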
NPY-Y2 antag = NPY-Y2 (human) receptor antagonism; P49146; hit rate 0.99% among 140,000; AID 793; inhibition, % at 2.7 µM; NPY-Y2 expressing cells, antagonist mode; in the data active = inhibition above about 17%;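 also: 0% = vehicle with agonist challenge and 100% = reference antagonist with challenge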
Numbers without * were called inactive; · = no result given.

SMILES	S1P4 agonist	NPY1 pot ag	S1P4 antag	NPY2 pot ag	NPY Y1 blocker	NPY-Y2 antag
Cc1nc(SCC(=O)N(C)C2CCCCC2)[nH]c(=O)c1Cc1ccccc1	1	-22	-4	0	3	2
CCc1cccc(CN2CCC(CNC(=O)Nc3ccc(Cl)cc3)CC2)c1	3	6	-9	4	6	·
COc1ccccc1NC(=O)CSc1nc2ccccc2cc1Cc1ccccc1	-2	-70	-23	-8	26*	21*
COc1ccc(C(CNC(=O)c2cc3ccccc3cc2OC)N2CCCC2)cc1 (configuration not stated)	1	-35	-5	-30	28*	18*
C=CCn1c(SCc2c(C)noc2C)nc2cc(C(=O)O)ccc2c1=O	0	16	-19	0	3	5
COC(=O)Cc1c[nH]c2cccc(OCC(O)CN(Cc3ccccc3)C(C)C)c12 (configuration not stated)	0	97*	-8	90*	-14	4
COc1ccc(N2CCN(C(=O)c3cc4c(s3)-c3ccccc3S(=O)(=O)C4)CC2)cc1	-2	81*	-2	67*	·	·
CCC(=O)Nc1cccc(-c2nc3ccccc3o2)c1	-3	20	6	4	9	2
C=CCN(c1ccccc1)S(=O)(=O)c1ccc(Cl)c(C(=O)OCC(=O)NCCCN2CCCC2=O)c1	1	12	-11	-5	-1	·
Cc1ccc(C(=O)Nc2ccc(Cl)cn2)cc1S(=O)(=O)N1CCOCC1	0	-6	3	1	-2	0
COc1ccc(C(CNC(=O)c2cccc(N(C)C)c2)N2CCCC2)cc1 (configuration not stated)	0	1	-2	5	-3	5
Cc1ccc(NC(=O)CSc2n[nH]c(-c3ccncc3)n2)cc1C	2	10	-9	-8	0	2
Cc1ccc2nc3cc([N+](=O)[O-])cc([N+](=O)[O-])c3cc2c1	0	5	29*	9	-2	·
COc1ccc2nc(NC(=O)CN(c3ccc(C)cc3)S(=O)(=O)c3c(C)nn(C)c3C)sc2c1	1	55*	-5	45*	-14	-9
COc1ccc(C/C(C)=N\NC(=O)c2c[nH]c3ccccc23)cc1OC	0	-4	-3	-4	·	·
OC(COc1ccc(C2C=CCC2)cc1)CN1CCCCC1 (configuration not stated)	-1	60*	6	73*	-8	1
N#Cc1nc(-c2ccco2)oc1N1CCCC1	1	-7	-7	-8	-6	7
COc1ccc(C2CC(C)(c3ccc(OC)cc3)Nc3ccccc3N2)cc1 (configuration not stated)	1	5	-60	-29	·	·
Cc1cncn1CCc1nc2c3ccccc3nc(SCC(=O)Nc3cccc(Cl)c3)n2n1	1	-107	-37	-26	49*	33*
Cc1ccc2cc(CN(CCN(C)C)C(=S)Nc3ccccc3)c(=O)[nH]c2c1C	5	-14	-15	4	11	·
CN(C)c1ccc(N=Nc2ccccc2C(=O)OCC(=O)NCC2CCCCC2)cc1	2	59*	-20	54*	-13	-5
COc1ccc(N2CCc3c(C)nc4c(OC)cccc4c32)cc1	2	-52	5	-30	18	·
CC(C)(C)c1nn(-c2ccccc2)c2[nH]c(=O)c(CNCc3ccco3)cc12	1	47	-6	10	-3	3
C[C@H]1O[C@@H](O[C@H]2[C@@H](O)C[C@H](O[C@H]3[C@@H](O)C[C@H](O[C@H]4CC[C@@]5(C)[C@H](CC[C@@H]6[C@@H]5C[C@@H](O)[C@]5(C)[C@@H](C7=CC(=O)OC7)CC[C@]65O)C4)O[C@@H]3C)O[C@@H]2C)C[C@H](O)[C@@H]1O	-1	-88	-11	-22	49*	53*
Nc1cccc2c1C(=O)N(C(=O)c1cccc(S(=O)(=O)N3CCCCCC3)c1)C2=O	0	-17	29	-20	4	5
SMILES	S1P4 agonist	NPY1 pot ag	S1P4 antag	NPY2 pot ag	NPY Y1 blocker	NPY-Y2 antag
CC(=O)Nc1nc2ccc(-c3nc4ccccc4o3)cc2s1	0	46*	6	37*	-15	-6
COc1ccccc1CN(C(=O)Cc1cccs1)C(C(=O)NC1CCCC1)c1ccncc1 (configuration not stated)	-1	-30	2	-20	45*	19*
O=C(Nc1ccc(Cl)cc1)Nc1ccc2c(c1)N1CCN=C1S2	2	35*	-12	30	-18	-7
COc1ccc(CN2C(=O)c3ccccc3C2C(=O)NCCc2ccccc2)c(OC)c1 (configuration not stated)	0	-16	24	-14	1	·
COc1ccc(C2C(C#N)=C(N)OC3=C2C(=O)CC(C)(C)C3)c(OC)c1OC (configuration not stated)	0	-9	1	11	4	2
OCCCCNCc1cc(Br)ccc1OCc1ccccc1	-2	-36	9	-19	8	·
COc1ccccc1NC(=O)COc1ccc(Br)cc1CNC1CCCC1	-1	-20	6	-10	21*	·
Cc1noc(C)c1C(=O)Nc1nnc(-c2ccccc2)s1	-1	-3	102*	5	5	-2
COc1ccc(-c2cc(C(=O)Nc3nc4c(C)cccc4s3)c3ccccc3n2)cc1OC	1	-85	-13	-33	47*	45*
Cc1c(O)c(CN2CCCC2)cc2c1oc(=O)c1ccccc12	-1	65*	8	57*	-17	2
O=C(c1ccc2c(c1)OCO2)N(Cc1ccco1)C1(C(=O)NC2CCCCC2)CCCCC1	0	-44	11	-7	51*	28*
Cc1csc2nc(CSc3nc4ccccc4o3)c(Br)n12	-1	-17	2	-20	23*	11
Cc1ccccc1C(=O)c1c[nH]c(C(N)=O)c1	0	111*	7	27	-1	-2
COc1ccccc1NC(=O)COc1ccc(Br)cc1CO	-1	0	5	2	12	6
CC1CCC(C(C)C)C(OC(=O)Cn2c(-c3ccccc3)[n+](C)c3ccccc32)C1 (configuration not stated)	0	-129	-11	-37	112*	80*
CCC1C(c2ccccc2)N(C)C(c2ccccc2)CC1(O)c1ccccc1 (configuration not stated)	0	-14	-3	-18	7	·
CC1(C)C(C#N)=C(N)OC2=C1C(=O)CCC2	1	8	5	7	2	0
O=C(O)C1CCC(=O)N1Cc1ccccc1Cl (configuration not stated)	15*	-7	-17	7	4	3
CC(C)(C)c1ccc(/C=C/C(=O)N2CCc3ccccc3C2)cc1	1	-47	-4	-36	8	10
COCC(=O)Nc1nc2ccccc2s1	3	108*	-4	64*	1	0
O=C(c1ccccc1Cl)N1CCn2c1nc1ccccc12	0	-9	3	-12	3	·
